Assay outcomes from PubChem BioAssay.
MEKK2 mut-MEK5 – signal of MEK5 binding to mutant human MEKK2 PB1 domain; bead flow cytometry, Alexa488-MEK5 binding to MEKK2 mutant; percent response, % at 10 µM; hit rate 0.35% among 290,000; AID 1530; in the data active = percent response above about 24%, passing the limit was not always enough
Apaf1 inhib – blocks human Apaf-1 apoptosome activity | reconstituted apoptosome caspase-3 activity, DEVD-Rh110 fluorescence | inhibition, % at 20 µM | hit rate 0.71% among 330,000 | AID 489030; active = inhibition of at least 40% at 20 µM
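Assay system – apoptosome proteins · Medium – Hepes buffer, pH 7.5 · Also added – cytochrome c with DEVD-Rh110 · Timing – 30 min compound preincubation, 50 min activation, room temperature · Detection – Rh110 fluorescence, excitation 480 nm, emission 540 nm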
MEKK2wt PB1 HTS – raises or lowers MEK5 binding to wildtype human MEKK2 PB1 domain; hit rate 1.1% among 290,000; binding response (% of control), % at 10 µM; AID 1531; bead flow cytometry, Alexa488-MEK5 binding to MEKK2 WT; actives lie on both sides; Q9Y2U5; in the data active = binding response below about 67% or above about 130%
PREPL inhibitor – inhibitors of human prolyl oligopeptidase-like enzyme PREPL; recombinant PREPL, fluorescence polarization activity-based probe; inhibition, % at 5.96 µM; hit rate 0.68% among 320,000; in the data active = inhibition above about 43%
MEKK3 PB1 HTS – raises or lowers MEK5 binding to the human MEKK3 PB1 domain; Q99759; bead-based flow cytometry, Alexa488-MEK5 binding to MEKK3; actives lie on both sides; 0 = blocked by unlabeled MEK5, 100 = vehicle; binding response (% of control), % at 10 µM; hit rate 1.4% among 290,000; AID 1529;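 active = binding response more than 3 SD above or below the average of its plate-row segment, actives on both sides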;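 also: Alexa488 bead fluorescence after subtracting the streptavidin-only scavenger bead signal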
UBC13 polyUb – inhibitors of human UBC13 polyubiquitin chain formation. TR-FRET. inhibition, % at 20 µM. hit rate 0.47% among 330,000; in the data active = inhibition above about 45%, passing the limit was not always enough
Target sequence (P61088 whole entry, looked up): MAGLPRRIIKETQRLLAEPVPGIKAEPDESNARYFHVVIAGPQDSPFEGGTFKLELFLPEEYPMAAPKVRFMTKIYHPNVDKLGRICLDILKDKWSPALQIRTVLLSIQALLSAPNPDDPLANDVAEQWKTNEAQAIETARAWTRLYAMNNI
MEKK2wt confirm – raises or lowers MEK5 binding to wildtype human MEKK2, retest | shares compounds with MEKK3 PB1 HTS | bead flow cytometry, Alexa488-MEK5 binding to MEKK2 WT; actives lie on both sides | binding response (% of control), % at 10 µM | hit rate 2.4% among 5,900; in the data active = binding response below about 16% or above about 210%; inactive = in between
MEKK2mut confirm – signal of MEK5 binding to mutant human MEKK2, retest; bead flow cytometry, Alexa488-MEK5 binding to MEKK2 mutant; shares compounds with MEKK3 PB1 HTS; hit rate 2% among 5,900; percent response, % at 10 µM; in the data active = percent response mostly above about 71%, no sharp cut-off; inactive = mostly below about 38%;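 also: higher means compound restores mutant binding toward wildtype level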
MEKK3 confirm – MEKK3-MEK5 PB1 inhibition, single concentration confirmation; shares compounds with MEKK3 PB1 HTS; bead flow cytometry, Alexa488-MEK5 binding to MEKK3; stronger effect = lower value; binding response (% of control), % at 10 µM; hit rate 1.8% among 5,900;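 active = binding response below 72% of control, or above a set upper limit, though filed actives all read lower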
A number is an active result; [ ] = dose if it differs, or a comment. Compounds with a hit are over-represented: about 3.1% of the library has one in this group of screens.

What do the screens show for `CCCCN(C)C(=O)Cn1c(=O)oc2cc(S(=O)(=O)N3CC(C)CC(C)C3)ccc21` (centres undefined)?
MEKK2 mut-MEK5: inactive; Apaf1 inhib: inactive; MEKK2wt PB1 HTS: inactive; PREPL inhibitor: inactive; MEKK3 PB1 HTS: 132; UBC13 polyUb: inactive; MEKK2wt confirm: inactive; MEKK2mut confirm: inactive; MEKK3 confirm: inactive

How did CC1CC2=C(C(=O)O1)C(c1ccc(Cl)cc1)Nc1ccccc1N2 (centres undefined) do in these assays?
MEKK2 mut-MEK5: inactive; Apaf1 inhib: inactive; MEKK2wt PB1 HTS: inactive; PREPL inhibitor: inactive; MEKK3 PB1 HTS: 71[inhibitor]; UBC13 polyUb: inactive; MEKK2wt confirm: inactive; MEKK2mut confirm: inactive; MEKK3 confirm: inactive

Results for COc1ccc(C(C)=O)cc1COC(=O)c1ccc2ccccc2n1 ?
MEKK2 mut-MEK5: inactive; Apaf1 inhib: inactive; MEKK2wt PB1 HTS: inactive; PREPL inhibitor: inactive; MEKK3 PB1 HTS: 129; UBC13 polyUb: inactive; MEKK2wt confirm: inactive; MEKK2mut confirm: inactive; MEKK3 confirm: inactive

What do the screens show for `CCNC(=S)NC1CC2CCCC(C1)N2Cc1ccc(C)cc1` (centres undefined)?
MEKK2 mut-MEK5: inactive; Apaf1 inhib: inactive; MEKK2wt PB1 HTS: inactive; PREPL inhibitor: inactive; MEKK3 PB1 HTS: inactive; UBC13 polyUb: inactive

How did O=C(O)CCn1c(SCCc2ccccc2)nc2ccccc21 do in these assays?
Apaf1 inhib: inactive; PREPL inhibitor: inactive; UBC13 polyUb: inactive

What do the screens show for `Cc1cc(C(=O)OC(C(=O)Nc2ccc(C)c(Cl)c2)c2ccccc2)c(C)o1` (centres undefined)?
MEKK2 mut-MEK5: inactive; MEKK2wt PB1 HTS: 147; PREPL inhibitor: inactive; MEKK3 PB1 HTS: inactive; MEKK2wt confirm: inactive; MEKK2mut confirm: inactive; MEKK3 confirm: inactive

Results for Cc1cc(C)c(S(=O)(=O)N2CCN(C(=O)C3COc4ccccc4O3)CC2)c(C)c1 (centres undefined) ?
Apaf1 inhib: inactive; PREPL inhibitor: inactive; UBC13 polyUb: inactive

Results for CCc1ccc(N2CSC3=C(C#N)C(c4cccs4)CC(=O)N3C2)cc1 (centres undefined) ?
MEKK2 mut-MEK5: inactive; Apaf1 inhib: inactive; MEKK2wt PB1 HTS: inactive; PREPL inhibitor: inactive; MEKK3 PB1 HTS: inactive; UBC13 polyUb: inactive

What do the screens show for `Cc1ccc[n+](CC(=O)Nc2c(Cl)cc(Cl)cc2Cl)c1`?
MEKK2 mut-MEK5: inactive; Apaf1 inhib: inactive; MEKK2wt PB1 HTS: inactive; PREPL inhibitor: inactive; MEKK3 PB1 HTS: 68.0[inhibitor]; UBC13 polyUb: inactive; MEKK2wt confirm: inactive; MEKK2mut confirm: inactive; MEKK3 confirm: inactive

Results for Cc1ccccc1CNS(=O)(=O)c1csc(C(N)=O)c1 ?
MEKK2 mut-MEK5: inactive; Apaf1 inhib: inactive; MEKK2wt PB1 HTS: inactive; PREPL inhibitor: inactive; MEKK3 PB1 HTS: inactive; UBC13 polyUb: inactive

What do the screens show for `Cc1ccccc1-c1cccc([C@@H]2C[C@H]3CN(Cc4cccnc4)C(=O)[C@]34CCCN24)c1`?
MEKK2 mut-MEK5: inactive; Apaf1 inhib: inactive; MEKK2wt PB1 HTS: inactive; PREPL inhibitor: inactive; MEKK3 PB1 HTS: inactive; UBC13 polyUb: inactive

What do the screens show for `Nc1nc(N)nc(-c2cccc(Cl)c2)n1`?
Apaf1 inhib: inactive; PREPL inhibitor: inactive; UBC13 polyUb: inactive

Results for Cc1cnc(C(=O)Nc2ccccc2F)cn1 ?
MEKK2 mut-MEK5: inactive; Apaf1 inhib: inactive; MEKK2wt PB1 HTS: 1.0[inhibitor]; PREPL inhibitor: inactive; MEKK3 PB1 HTS: 2.0[inhibitor]; UBC13 polyUb: inactive; MEKK2wt confirm: inactive; MEKK2mut confirm: inactive; MEKK3 confirm: inactive
